In ChEMBL document CHEMBL1134350, “seco-Cyclothialidines: new concise synthesis, inhibitory activity toward bacterial and human DNA topoisomerases, and antibacterial properties” (J Med Chem, 2001):
≈ marks a conversion by molar mass, not a printed value.

Experiments:
Streptococcus pyogenes [1] = assay: Antibacterial activity against Streptococcus pyogenes 4851.; assay type: functional
Method in brief: (§1)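 Agar dilution MIC on IsoSensitest agar or Mueller Hinton agar with 10% horse blood and IsoVitaleX. Overnight cultures were grown in BHI broth for staphylococci and enterobacteria, or in BHI plus 10% bovine serum for streptococci and enterococci, then diluted 1:100. Compounds were tested at 0.125-64 µg/mL. Plates were incubated aerobically at 37 °C for about 20 h. MIC = first concentration with no visible growth.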

Streptococcus pyogenes [2] = assay: Antibacterial activity against Streptococcus pyogenes 7029.; assay type: functional; method in brief: as §1
Klebsiella pneumoniae [3] = assay: Antibacterial activity against Klebsiella pneumoniae 63.; assay type: functional; method in brief: as §1
Staphylococcus aureus [4] = assay: Antibacterial activity against Staphylococcus aureus 44(25508).; assay type: functional; method in brief: as §1
Staphylococcus aureus [5] = assay: Antibacterial activity against Staphylococcus aureus 133.; assay type: functional; method in brief: as §1
Enterococcus faecalis [6] = assay: Antibacterial activity against Enterococcus faecalis 27253.; assay type: functional; method in brief: as §1
Proteus vulgaris = assay: Antibacterial activity against Proteus vulgaris 1017.; assay type: functional; method in brief: as §1
Staphylococcus aureus [7] = assay: Antibacterial activity against Staphylococcus aureus 25701.; assay type: functional; method in brief: as §1
Staphylococcus aureus [8] = assay: Antibacterial activity against Staphylococcus aureus 48 N.; assay type: functional; method in brief: as §1
Streptococcus pyogenes [9] = assay: Antibacterial activity against Streptococcus pyogenes 4333.; assay type: functional; method in brief: as §1
DNA topoisomerase II = DNA topoisomerase II (Homo sapiens, UniProt P11388+Q02880); assay: […] human DNA Topoisomerase II; assay type: protein assay
Method in brief: (§2)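 Human topoisomerase reactions used supercoiled pBR322 (100 ng) with 1 unit enzyme in the supplier's reaction buffer and compounds in DMSO. Incubation was 30 min, stopped with SDS/sucrose dye.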

Staphylococcus aureus [10] = assay: Antibacterial activity against Staphylococcus aureus 25470.; assay type: functional; method in brief: as §1
Klebsiella pneumoniae [11] = assay: Antibacterial activity against Klebsiella pneumoniae 8085.; assay type: functional; method in brief: as §1
Escherichia coli = assay: Antibacterial activity against Escherichia coli Neumann.; assay type: functional; method in brief: as §1
Streptococcus pyogenes [12] = assay: Antibacterial activity against Streptococcus pyogenes Wacker.; assay type: functional; method in brief: as §1
[13] = tested on: Staphylococcus saprophyticus; assay: Antibacterial activity against Staphylococcus saprophyticus 2916.; assay type: functional; method in brief: as §1
[14] = tested on: Staphylococcus epidermidis; assay: Antibacterial activity against Staphylococcus epidermidis 193.; assay type: functional; method in brief: as §1
Enterococcus faecalis [15] = assay: Antibacterial activity against Enterococcus faecalis 27251.; assay type: functional; method in brief: as §1
Staphylococcus aureus [16] = assay: Antibacterial activity against Staphylococcus aureus 9TV.; assay type: functional; method in brief: as §1
Enterococcus faecium [17] = assay: Antibacterial activity against Enterococcus faecium 27266.; assay type: functional; method in brief: as §1
Enterococcus faecium [18] = assay: Antibacterial activity against Enterococcus faecium L4001.; assay type: functional; method in brief: as §1
Proteus mirabilis = assay: Antibacterial activity against Proteus mirabilis 1235.; assay type: functional; method in brief: as §1
DNA topoisomerase 1 = target: T1, DNA topoisomerase 1 (Homo sapiens, UniProt P11387); assay: Antibacterial activity against human DNA Topo I.; method in brief: as §2
T1 sequence (P11387 whole entry): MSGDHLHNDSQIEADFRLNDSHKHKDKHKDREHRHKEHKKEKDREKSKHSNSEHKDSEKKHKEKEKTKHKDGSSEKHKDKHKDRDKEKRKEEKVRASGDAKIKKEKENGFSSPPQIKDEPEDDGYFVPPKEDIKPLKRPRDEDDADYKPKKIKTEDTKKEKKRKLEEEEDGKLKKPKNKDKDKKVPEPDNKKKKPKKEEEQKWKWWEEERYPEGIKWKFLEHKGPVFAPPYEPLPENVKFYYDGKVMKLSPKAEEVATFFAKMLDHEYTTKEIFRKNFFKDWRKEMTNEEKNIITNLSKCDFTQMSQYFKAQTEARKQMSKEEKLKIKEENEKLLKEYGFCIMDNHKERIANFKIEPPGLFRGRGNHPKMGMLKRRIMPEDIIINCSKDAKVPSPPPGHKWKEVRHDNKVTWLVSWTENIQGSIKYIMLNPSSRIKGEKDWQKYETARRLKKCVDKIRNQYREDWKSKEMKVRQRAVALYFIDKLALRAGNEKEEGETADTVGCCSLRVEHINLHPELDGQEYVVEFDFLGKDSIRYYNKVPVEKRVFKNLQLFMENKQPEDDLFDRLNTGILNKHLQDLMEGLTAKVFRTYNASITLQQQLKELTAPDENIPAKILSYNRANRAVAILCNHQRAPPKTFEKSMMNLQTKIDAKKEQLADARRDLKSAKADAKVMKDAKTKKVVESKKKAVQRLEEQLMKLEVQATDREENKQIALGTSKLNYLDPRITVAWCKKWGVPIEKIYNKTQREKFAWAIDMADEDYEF

[19] = tested on: Staphylococcus haemolyticus; assay: Antibacterial activity against Staphylococcus haemolyticus 146.; assay type: functional; method in brief: as §1
[20] = tested on: Staphylococcus epidermidis; assay: Antibacterial activity against Staphylococcus epidermidis.; assay type: functional; method in brief: as §1
Staphylococcus aureus [21] = assay: Antibacterial activity against Staphylococcus aureus 25923.; assay type: functional; method in brief: as §1
Staphylococcus aureus [22] = assay: Antibacterial activity against Staphylococcus aureus QR-54.; assay type: functional; method in brief: as §1
Streptococcus pyogenes [23] = assay: Antibacterial activity against Streptococcus pyogenes.; assay type: functional; method in brief: as §1
Enterococcus faecalis [24] = assay: Antibacterial activity against Enterococcus faecalis.; assay type: functional; method in brief: as §1

| Structure (SMILES) | MIC (Streptococcus pyogenes [1]) [µg/mL] | MIC (Streptococcus pyogenes [2]) [µg/mL] | MIC (Klebsiella pneumoniae [3]) [µg/mL] | MIC (Staphylococcus aureus [4]) [µg/mL] | MIC (Staphylococcus aureus [5]) [µg/mL] | MIC (Enterococcus faecalis [6]) [µg/mL] | MIC (Proteus vulgaris) [µg/mL] | MIC (Staphylococcus aureus [7]) [µg/mL] | MIC (Staphylococcus aureus [8]) [µg/mL] | MIC (Streptococcus pyogenes [9]) [µg/mL] | MIC (Staphylococcus aureus [10]) [µg/mL] | MIC (Klebsiella pneumoniae [11]) [µg/mL] | MIC (Escherichia coli) [µg/mL] | MIC (Streptococcus pyogenes [12]) [µg/mL] | MIC [13] [µg/mL] | MIC [14] [µg/mL] | MIC (Enterococcus faecalis [15]) [µg/mL] | MIC (Staphylococcus aureus [16]) [µg/mL] | MIC (Enterococcus faecium [17]) [µg/mL] | MIC (Enterococcus faecium [18]) [µg/mL] | further results |
| --- | --- | --- | --- | --- | --- | --- | --- | --- | --- | --- | --- | --- | --- | --- | --- | --- | --- | --- | --- | --- | --- |
| COC(=O)c1c(Br)c(OC)cc(O)c1CSC[C@H](Nc1nc(-c2ccc([N+](=O)[O-])cc2)cs1)C(=O)OC | 1 (≈ 1.63 µM) | 2 (≈ 3.27 µM) | > 64 | 2 (≈ 3.27 µM) | 1 (≈ 1.63 µM) | 1 (≈ 1.63 µM) | > 64 | 1 (≈ 1.63 µM) | 1 (≈ 1.63 µM) | 1 (≈ 1.63 µM) | 1 (≈ 1.63 µM) | > 64 | > 64 | 1 (≈ 1.63 µM) | 1 (≈ 1.63 µM) | 0.5 (≈ 0.816 µM) | 2 (≈ 3.27 µM) | 1 (≈ 1.63 µM) | 2 (≈ 3.27 µM) | 2 (≈ 3.27 µM) | IC50 (DNA topoisomerase II): 15 µg/mL (≈ 24.5 µM); MIC (Proteus mirabilis): > 64 µg/mL; IC50 (DNA topoisomerase 1): > 392 µM; MIC [19]: 1 µg/mL (≈ 1.63 µM) |
| COC(=O)c1c(Br)c(OC)cc(O)c1CSC[C@H](Nc1nc(-c2ccc([N+](=O)[O-])cc2)cs1)C1=NOCCO1 | 0.25 (≈ 0.391 µM) | 0.5 (≈ 0.782 µM) | > 64 | 0.25 (≈ 0.391 µM) | 0.25 (≈ 0.391 µM) | 0.5 (≈ 0.782 µM) | > 64 | < 0.12 | 0.25 (≈ 0.391 µM) | 0.25 (≈ 0.391 µM) | 0.25 (≈ 0.391 µM) | > 64 | > 64 | 0.25 (≈ 0.391 µM) | < 0.12 | < 0.12 | 0.5 (≈ 0.782 µM) | 0.25 (≈ 0.391 µM) | 0.5 (≈ 0.782 µM) | 0.5 (≈ 0.782 µM) | IC50 (DNA topoisomerase II): 60 µg/mL (≈ 93.8 µM); MIC (Proteus mirabilis): > 64 µg/mL; IC50 (DNA topoisomerase 1): > 375 µM; MIC [19]: < 0.12 µg/mL |
| COC(=O)c1c(Br)c(OC)cc(O)c1CSC[C@H](Nc1nc(-c2ccc([N+](=O)[O-])cc2)cs1)c1nc(C)no1 | 0.25 (≈ 0.393 µM) | 0.5 (≈ 0.786 µM) | > 64 | 0.25 (≈ 0.393 µM) | 0.25 (≈ 0.393 µM) | 0.25 (≈ 0.393 µM) | > 64 | < 0.12 | 0.25 (≈ 0.393 µM) | < 0.12 | 0.25 (≈ 0.393 µM) | > 64 | > 64 | 0.25 (≈ 0.393 µM) | 0.25 (≈ 0.393 µM) | < 0.12 | 0.5 (≈ 0.786 µM) | 0.25 (≈ 0.393 µM) | 0.5 (≈ 0.786 µM) | 0.5 (≈ 0.786 µM) | MIC [20]: 0.12 µg/mL (≈ 0.189 µM); MIC (Staphylococcus aureus [21]): 0.12 µg/mL (≈ 0.189 µM); IC50 (DNA topoisomerase II): 60 µg/mL (≈ 94.3 µM); MIC (Staphylococcus aureus [22]): 0.25 µg/mL (≈ 0.393 µM); MIC (Streptococcus pyogenes [23]): 0.12 µg/mL (≈ 0.189 µM); MIC (Enterococcus faecalis [24]): 0.25 µg/mL (≈ 0.393 µM); MIC (Proteus mirabilis): > 64 µg/mL; IC50 (DNA topoisomerase 1): > 377 µM; MIC [19]: 0.25 µg/mL (≈ 0.393 µM) |
| COC(=O)c1c(Br)c(OC)cc(O)c1CSC[C@@H](Nc1nc(-c2ccc([N+](=O)[O-])cc2)cs1)C1=NOCCO1 | > 64 | > 64 | > 64 | > 64 | > 64 | > 64 | > 64 | > 64 | > 64 | 64 (≈ 100 µM) | > 64 | > 64 | > 64 | > 64 | > 64 | > 64 | > 64 | > 64 | > 64 | > 64 | MIC (Proteus mirabilis): > 64 µg/mL; MIC [19]: > 64 µg/mL |
